The values that follow come from ChEMBL document CHEMBL1128722, “Mechanism-based isocoumarin inhibitors for human leukocyte elastase. Effect of the 7-amino substituent and 3-alkoxy group in 3-alkoxy-7-amino-4-chloroisocoumarins on inhibitory potency” (J Med Chem, 1995).

Structures are written as SMILES. Bounds are passed on as bounds.

Test system in the first series: not listed separately
As to the kind of experiment: Half-life for hydrolysis was determined from kinetic constant. The class given is ADME. Put shortly:
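Spontaneous hydrolysis in 0.1 M HEPES, 0.5 M NaCl, pH 7.5, 10% v/v DMSO final, 25 °C. Inhibitor added from 2.9–5.0 mM DMSO stock. Ring opening followed as absorbance decrease at 385 nm (ε385 = 3300 M⁻¹ cm⁻¹). Half-life from the first-order rate. Two determinations, standard errors ±15% or less.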
On to `COc1oc(=O)c2cc(N)ccc2c1Cl`, for which the half-life (usually the time in which the quantity being followed falls by half) was 3.3 h.
Take `O=C(O)CCC(=O)N[C@@H](Cc1ccccc1)C(=O)Nc1ccc2c(Cl)c(OCCBr)oc(=O)c2c1`: the half-life was 2.5 h.
Turning to `CC(C)(C)OC(=O)N[C@@H](Cc1c[nH]c2ccccc12)C(=O)Nc1ccc2c(Cl)c(OCCBr)oc(=O)c2c1`, the half-life is 26 h. Compared with the last compound, the half-life is about 10-fold higher.
Take `O=C1CC(c2ccccc2)CC(=O)N1c1ccc2c(Cl)c(OCCBr)oc(=O)c2c1`: the half-life is > 48 h.
Compound `C[C@@H](OC(=O)Nc1ccccc1)C(=O)Nc1ccc2c(Cl)c(OCCBr)oc(=O)c2c1` had a half-life of 6.4 h.
Still for that read-out and setting: then `C[C@@H](NC(=O)Nc1ccc2c(Cl)c(OCCBr)oc(=O)c2c1)c1cccc2ccccc12`, with > 48 h.

Another series concerns the target T1, Cathepsin G (Homo sapiens) (UniProt P08311).
T1 sequence (whole entry): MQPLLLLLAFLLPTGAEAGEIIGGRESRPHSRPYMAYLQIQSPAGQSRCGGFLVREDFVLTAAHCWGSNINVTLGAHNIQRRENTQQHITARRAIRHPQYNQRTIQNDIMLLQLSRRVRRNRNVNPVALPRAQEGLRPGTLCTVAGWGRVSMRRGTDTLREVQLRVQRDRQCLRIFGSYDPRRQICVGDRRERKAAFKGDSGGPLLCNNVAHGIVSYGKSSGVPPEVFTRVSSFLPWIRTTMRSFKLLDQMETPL
Put plainly: Inhibition of cathepsin G(Cat G) at 35-710 uM. Put shortly: (§1)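 Kitz–Wilson incubation method. Enzyme was preincubated with inhibitor (added in DMSO) in 0.1 M HEPES, 0.5 M NaCl, pH 7.5, at 25 °C. Aliquots were taken over time and diluted into pNA substrate: HLE MeO-Suc-Ala-Ala-Pro-Val-pNA (0.2–0.5 mM), PPE Suc-Ala-Ala-Ala-pNA, ChT and Cat G Suc-Val-Pro-Phe-pNA (0.4–0.5 mM). Release was read at 410 nm. kobs/[I] from ln(v0/vt) vs time. Mean of two determinations. Fast rates measured with equimolar inhibitor and enzyme.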
Regarding `C[C@@H](NC(=O)Nc1ccc2c(Cl)c(OCCBr)oc(=O)c2c1)c1ccccc1`, the inhibition (in general, the change of the read-out against control, counted positive when it falls) is 21%.
Same read-out and setting: then `O=C(Cc1ccccc1)Nc1ccc2c(Cl)c(OCCCBr)oc(=O)c2c1`, with 28%; and `O=C(Nc1ccccc1)Nc1ccc2c(Cl)c(OCCCBr)oc(=O)c2c1`, with 17%; and `O=C(NCc1ccccc1)Nc1ccc2c(Cl)c(OCCCBr)oc(=O)c2c1`, with 21%.
On the same count and under the same terms, the value for `O=C(NCc1ccccc1)Nc1ccc2c(Cl)c(OCCBr)oc(=O)c2c1` was 23%; that for `CC(C)(C)OC(=O)N[C@@H](Cc1ccccc1)C(=O)Nc1ccc2c(Cl)c(OCCBr)oc(=O)c2c1` was 19%; that for `O=C(Nc1ccc2c(Cl)c(OCCBr)oc(=O)c2c1)Nc1cccc2ccccc12` was 22%.
Still for that read-out and setting: then `CC(C)(C)OC(=O)N[C@H](Cc1ccccc1)C(=O)Nc1ccc2c(Cl)c(OCCBr)oc(=O)c2c1`, with 19%.

In the next series the target is T1, Cathepsin G (Homo sapiens). Put plainly: Inhibition of cathepsin G at 35-710 uM. In outline:
as §1
With `CC(Br)COc1oc(=O)c2cc([N+](=O)[O-])ccc2c1Cl` (configuration not stated), the K obs / 1 was 1660 M⁻¹ s⁻¹.
The same measure, in the same setting: the value for `O=C(O)c1ccc(N/C(S)=N/c2ccc3c(Cl)c(OCCBr)oc(=O)c3c2)cc1` was 450 M⁻¹ s⁻¹.
`O=C(Cc1ccccc1)Nc1ccc2c(Cl)c(OCCBr)oc(=O)c2c1` registered a K obs / 1 of 70 M⁻¹ s⁻¹.
The same measure, in the same setting: then `O=c1oc(OCCBr)c(Cl)c2ccc(N[N+](=O)[O-])cc12`, with 710 M⁻¹ s⁻¹.
On the same count and under the same terms, the value for `CC(C)NC(=O)Nc1ccc2c(Cl)c(OCCBr)oc(=O)c2c1` was 77 M⁻¹ s⁻¹; that for `O=C(O)c1cccc(N/C(S)=N/c2ccc3c(Cl)c(OCCBr)oc(=O)c3c2)c1` was 320 M⁻¹ s⁻¹.
On the same count and under the same terms, the value for `CC(C)(C)CC(=O)Nc1ccc2c(Cl)c(OCCBr)oc(=O)c2c1` was 240 M⁻¹ s⁻¹; that for `C[C@H](NC(=O)Nc1ccc2c(Cl)c(OCCBr)oc(=O)c2c1)c1ccccc1` was 77 M⁻¹ s⁻¹.
`C[C@H](NC(=O)OC(C)(C)C)C(=O)N[C@@H](C)C(=O)Nc1ccc2c(Cl)c(OCCBr)oc(=O)c2c1` came in with a K obs / 1 of 46 M⁻¹ s⁻¹.
Still for that read-out and setting: the value for `CC(=O)Nc1ccc2c(Cl)c(OCCCBr)oc(=O)c2c1` was 170 M⁻¹ s⁻¹.

The next series deals with T2, Neutrophil elastase (Homo sapiens) (UniProt P08246).
T2 sequence (whole entry): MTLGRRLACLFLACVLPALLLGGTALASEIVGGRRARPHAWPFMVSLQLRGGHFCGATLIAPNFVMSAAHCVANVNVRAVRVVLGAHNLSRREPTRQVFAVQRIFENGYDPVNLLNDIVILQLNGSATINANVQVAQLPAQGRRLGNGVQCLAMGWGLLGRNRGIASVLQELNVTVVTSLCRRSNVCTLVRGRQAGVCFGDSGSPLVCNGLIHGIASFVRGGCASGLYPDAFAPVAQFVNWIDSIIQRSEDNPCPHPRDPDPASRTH
As to the kind of experiment: Second order inactivation rate constant for inhibition of human leukocyte elastase. In outline:
as §1
In turn, `COc1oc(=O)c2cc(N)ccc2c1Cl` showed a k obs / 1 of 10000 M⁻¹ s⁻¹.

Another series addresses T2, Neutrophil elastase (Homo sapiens). As to the kind of experiment: The second order inactivation rate constant expressed as inhibition of human leukocyte elastase (HLE). Inhibitor concentrations were 0.07-710 uM. Put shortly:
as §1
For the compound `O=C(O)c1ccc(N/C(S)=N/c2ccc3c(Cl)c(OCCBr)oc(=O)c3c2)cc1`, the K obs / 1 is > 390000 M⁻¹ s⁻¹.
Still for that read-out and setting: the value for `O=C(O)CCC(=O)N[C@@H](Cc1ccccc1)C(=O)Nc1ccc2c(Cl)c(OCCBr)oc(=O)c2c1` was 40000 M⁻¹ s⁻¹; that for `C[C@@H](NC(=O)Nc1ccc2c(Cl)c(OCCBr)oc(=O)c2c1)c1ccccc1` was > 570000 M⁻¹ s⁻¹.
Same read-out and setting: then `O=C(Cc1ccccc1)Nc1ccc2c(Cl)c(OCCBr)oc(=O)c2c1`, with 480000 M⁻¹ s⁻¹.
Same read-out and setting: then `O=c1oc(OCCBr)c(Cl)c2ccc(N[N+](=O)[O-])cc12`, with 65600 M⁻¹ s⁻¹; and `O=C(Cc1ccccc1)Nc1ccc2c(Cl)c(OCCCBr)oc(=O)c2c1`, with 32400 M⁻¹ s⁻¹; and `CC(C)(C)OC(=O)N[C@@H](Cc1c[nH]c2ccccc12)C(=O)Nc1ccc2c(Cl)c(OCCBr)oc(=O)c2c1`, with 170000 M⁻¹ s⁻¹.
The compound `O=C1CC(c2ccccc2)CC(=O)N1c1ccc2c(Cl)c(OCCBr)oc(=O)c2c1` registered a K obs / 1 of 85000 M⁻¹ s⁻¹.
On the same count and under the same terms, then `O=C(NCc1ccccc1)Nc1ccc2c(Cl)c(OCCCBr)oc(=O)c2c1`, with 15600 M⁻¹ s⁻¹.
`CC(C)NC(=O)Nc1ccc2c(Cl)c(OCCBr)oc(=O)c2c1` had a K obs / 1 of 646000 M⁻¹ s⁻¹.
Still for that read-out and setting: then `O=C(O)c1cccc(N/C(S)=N/c2ccc3c(Cl)c(OCCBr)oc(=O)c3c2)c1`, with > 240000 M⁻¹ s⁻¹.
On the same count and under the same terms, then `C[C@H](NC(=O)Nc1ccc2c(Cl)c(OCCBr)oc(=O)c2c1)c1ccccc1`, with > 440000 M⁻¹ s⁻¹; and `O=C(NCc1ccccc1)Nc1ccc2c(Cl)c(OCCBr)oc(=O)c2c1`, with 480000 M⁻¹ s⁻¹; and `C[C@@H](OC(=O)Nc1ccccc1)C(=O)Nc1ccc2c(Cl)c(OCCBr)oc(=O)c2c1`, with 140000 M⁻¹ s⁻¹.
The same measure, in the same setting: then `CC(C)(C)OC(=O)N[C@@H](Cc1ccccc1)C(=O)Nc1ccc2c(Cl)c(OCCBr)oc(=O)c2c1`, with 146000 M⁻¹ s⁻¹.
In turn, `O=C(Nc1ccc2c(Cl)c(OCCBr)oc(=O)c2c1)Nc1cccc2ccccc12` showed a K obs / 1 of 390000 M⁻¹ s⁻¹.
On the same count and under the same terms, then `C[C@H](NC(=O)OC(C)(C)C)C(=O)N[C@@H](C)C(=O)Nc1ccc2c(Cl)c(OCCBr)oc(=O)c2c1`, with 230000 M⁻¹ s⁻¹.
On to `C[C@@H](NC(=O)Nc1ccc2c(Cl)c(OCCBr)oc(=O)c2c1)c1cccc2ccccc12`, for which the K obs / 1 was 310000 M⁻¹ s⁻¹.
The same measure, in the same setting: the value for `CC(=O)Nc1ccc2c(Cl)c(OCCCBr)oc(=O)c2c1` was 24400 M⁻¹ s⁻¹.
Consider `CC(C)(C)OC(=O)N[C@H](Cc1ccccc1)C(=O)Nc1ccc2c(Cl)c(OCCBr)oc(=O)c2c1`, for which the K obs / 1 was 160000 M⁻¹ s⁻¹.

The target is the same in a further series. As to the kind of experiment: Inhibition of human leukocyte elastase. In outline:
as §1
`COc1oc(=O)c2cc(N)ccc2c1Cl`: the [I] worked out at 6 µM.

Another series deals with T3, Chymotrypsin-like elastase family member 2A (Sus scrofa) (UniProt P08419).
T3 sequence (whole entry): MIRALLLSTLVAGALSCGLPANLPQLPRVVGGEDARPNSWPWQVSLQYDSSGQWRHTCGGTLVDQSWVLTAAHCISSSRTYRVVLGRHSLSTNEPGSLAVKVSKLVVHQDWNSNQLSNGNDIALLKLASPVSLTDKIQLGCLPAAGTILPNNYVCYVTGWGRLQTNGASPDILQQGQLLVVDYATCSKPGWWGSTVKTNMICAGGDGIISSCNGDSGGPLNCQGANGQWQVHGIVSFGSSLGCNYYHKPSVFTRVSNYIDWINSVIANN
As to the kind of experiment: The second order inactivation rate constant expressed as inhibition of porcine pancreatic elastase (PPE).Inhibitor concentrations were 0.04-2.0 mM.
Consider `CC(Br)COc1oc(=O)c2cc([N+](=O)[O-])ccc2c1Cl` (configuration not stated), for which the K obs / 1 was determined as 1060 M⁻¹ s⁻¹.
On the same count and under the same terms, the value for `O=C(O)CCC(=O)N[C@@H](Cc1ccccc1)C(=O)Nc1ccc2c(Cl)c(OCCBr)oc(=O)c2c1` was 1900 M⁻¹ s⁻¹.
Same read-out and setting: the value for `C[C@@H](NC(=O)Nc1ccc2c(Cl)c(OCCBr)oc(=O)c2c1)c1ccccc1` was 2660 M⁻¹ s⁻¹.
The same measure, in the same setting: then `O=C(Cc1ccccc1)Nc1ccc2c(Cl)c(OCCBr)oc(=O)c2c1`, with 4950 M⁻¹ s⁻¹; and `O=c1oc(OCCBr)c(Cl)c2ccc(N[N+](=O)[O-])cc12`, with 6330 M⁻¹ s⁻¹; and `O=C(Cc1ccccc1)Nc1ccc2c(Cl)c(OCCCBr)oc(=O)c2c1`, with 28 M⁻¹ s⁻¹.
`CC(C)(C)OC(=O)N[C@@H](Cc1c[nH]c2ccccc12)C(=O)Nc1ccc2c(Cl)c(OCCBr)oc(=O)c2c1` had a K obs / 1 of 12 M⁻¹ s⁻¹.
The same measure, in the same setting: then `O=C1CC(c2ccccc2)CC(=O)N1c1ccc2c(Cl)c(OCCBr)oc(=O)c2c1`, with 75 M⁻¹ s⁻¹; and `O=C(Nc1ccccc1)Nc1ccc2c(Cl)c(OCCCBr)oc(=O)c2c1`, with 4 M⁻¹ s⁻¹.
Same read-out and setting: the value for `O=C(NCc1ccccc1)Nc1ccc2c(Cl)c(OCCCBr)oc(=O)c2c1` was 13 M⁻¹ s⁻¹.
Same read-out and setting: then `CC(C)NC(=O)Nc1ccc2c(Cl)c(OCCBr)oc(=O)c2c1`, with 4470 M⁻¹ s⁻¹; and `CC(C)(C)CC(=O)Nc1ccc2c(Cl)c(OCCBr)oc(=O)c2c1`, with 3650 M⁻¹ s⁻¹.
In turn, `C[C@H](NC(=O)Nc1ccc2c(Cl)c(OCCBr)oc(=O)c2c1)c1ccccc1` registered a K obs / 1 of 9900 M⁻¹ s⁻¹.
Compound `O=C(NCc1ccccc1)Nc1ccc2c(Cl)c(OCCBr)oc(=O)c2c1` registered a K obs / 1 of 3010 M⁻¹ s⁻¹.
The same measure, in the same setting: the value for `C[C@@H](OC(=O)Nc1ccccc1)C(=O)Nc1ccc2c(Cl)c(OCCBr)oc(=O)c2c1` was 13 M⁻¹ s⁻¹; that for `CC(C)(C)OC(=O)N[C@@H](Cc1ccccc1)C(=O)Nc1ccc2c(Cl)c(OCCBr)oc(=O)c2c1` was 50 M⁻¹ s⁻¹.
The same measure, in the same setting: the value for `O=C(Nc1ccc2c(Cl)c(OCCBr)oc(=O)c2c1)Nc1cccc2ccccc12` was 76 M⁻¹ s⁻¹.
The compound `C[C@H](NC(=O)OC(C)(C)C)C(=O)N[C@@H](C)C(=O)Nc1ccc2c(Cl)c(OCCBr)oc(=O)c2c1` had a K obs / 1 of 1670 M⁻¹ s⁻¹.
On the same count and under the same terms, the value for `C[C@@H](NC(=O)Nc1ccc2c(Cl)c(OCCBr)oc(=O)c2c1)c1cccc2ccccc12` was 20 M⁻¹ s⁻¹.
On the same count and under the same terms, then `CC(=O)Nc1ccc2c(Cl)c(OCCCBr)oc(=O)c2c1`, with 24 M⁻¹ s⁻¹.
On the same count and under the same terms, then `CC(C)(C)OC(=O)N[C@H](Cc1ccccc1)C(=O)Nc1ccc2c(Cl)c(OCCBr)oc(=O)c2c1`, with 30 M⁻¹ s⁻¹.
